Tests used:
[1] = folding enthalpy; higher = less favourable; fluorescence melt of hairpins on a sequencing array, two-state fit; conditions: sodium 0.088 M
Procedure, shortened: (§1)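 Melting temperature and folding enthalpy were derived from bootstrapped two-state fits. The fitted temperatures were raised by 9.35 °C to agree with UV melts, and four replicates were combined by inverse variance. The underlying data were Cy3 fluorescence images of library hairpins, with annealed Cy3 and quencher oligos, on a sequenced MiSeq flow cell in 50 mM Na-HEPES pH 8.0, 25 mM NaCl, taken in 2.5 °C steps up to 60 °C, normalised to pre-quench Cy3 and to control constructs.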

[2] = melting temperature; fluorescence melt of hairpins on a sequencing array, two-state fit, raised by 9.35 °C to match UV melts; conditions: sodium 0.088 M
Procedure, shortened: as §1

GCCTACGAAAGTAGTGGC ((((((....)))..)))
folding enthalpy [1]: -24.3 kcal/mol
Tm [2]: 48.4 °C

GCGGGGAGCCGC ((((....))))
folding enthalpy [1]: -14.4 kcal/mol
Tm [2]: 62.7 °C

GATCTCGCCAGAGATC ((((((....))))))
folding enthalpy [1]: -37.1 kcal/mol
Tm [2]: 69 °C

GTTCCGCGAAAGCGTAAC (((.(((....))).)))
folding enthalpy [1]: -20.2 kcal/mol
Tm [2]: 44.1 °C

GAGAACGGAAACGCTCTC ((((.((....)).))))
folding enthalpy [1]: -28.6 kcal/mol
Tm [2]: 43.2 °C

GCGGAGCGAAAGCTGAGC ((..(((....)))..))
folding enthalpy [1]: -14.6 kcal/mol
Tm [2]: 56.5 °C

CGCAAACGGAAACGTGCG (((..(((....))))))
folding enthalpy [1]: -36.2 kcal/mol
Tm [2]: 50.9 °C

GCAGTGGCGAAAGCCTGC (((..(((....))))))
folding enthalpy [1]: -19.3 kcal/mol
Tm [2]: 58.3 °C

GACAACACGAAAGTGGTC (((..(((....))))))
folding enthalpy [1]: -16 kcal/mol
Tm [2]: 39.8 °C

GCAAAGGGAAACTTTTGC (((((.(....).)))))
folding enthalpy [1]: -26.8 kcal/mol
Tm [2]: 41 °C

CGCTAGCGGAAACGCGCG (((..(((....))))))
folding enthalpy [1]: -25.3 kcal/mol
Tm [2]: 52.7 °C

GATCCAATGTGGATC ((((((...))))))
folding enthalpy [1]: -32.5 kcal/mol
Tm [2]: 50.8 °C

GCCACCGAAAGGTCGGC ((((((....))).)))
folding enthalpy [1]: -29.9 kcal/mol
Tm [2]: 59 °C

GAAGCACGAAAGTGTTC (((.(((....))))))
folding enthalpy [1]: -13.4 kcal/mol
Tm [2]: 36.1 °C

GCACTCGGAAACGAGCGC ((.((((....)))).))
folding enthalpy [1]: -38.9 kcal/mol
Tm [2]: 55.2 °C

GCCTCGCGAAAGCCGGGC (((..((....))..)))
folding enthalpy [1]: -22.5 kcal/mol
Tm [2]: 55.8 °C

GTCAGACCGAAAGGTGAC (((..(((....))))))
folding enthalpy [1]: -21.4 kcal/mol
Tm [2]: 44.4 °C

GCAACGCGAAAGCATTGC ((((.((....)).))))
folding enthalpy [1]: -27.3 kcal/mol
Tm [2]: 59.7 °C

GTTCACGAAAGTGCAAC ((((((....))).)))
folding enthalpy [1]: -16.8 kcal/mol
Tm [2]: 37.8 °C

GCAGAAGCGAAAGCTTGC (((..(((....))))))
folding enthalpy [1]: -16.2 kcal/mol
Tm [2]: 47.2 °C

GAAGTAGGAAACTGCTTC ((((.((....)).))))
folding enthalpy [1]: -34.4 kcal/mol
Tm [2]: 43.3 °C

GCAAAGCGAAAGCTTGGC ((.((((....)))).))
folding enthalpy [1]: -38.7 kcal/mol
Tm [2]: 62.9 °C

GCAATGCGAAAGCCATGC (((..((....))..)))
folding enthalpy [1]: -18.3 kcal/mol
Tm [2]: 37.8 °C

GATGACGAAAGTCACATC ((((((....)))..)))
folding enthalpy [1]: -8.72 kcal/mol
Tm [2]: 29.2 °C

GATCGCGCCGGCGATC ((((((....))))))
folding enthalpy [1]: -25.3 kcal/mol
Tm [2]: 68.2 °C

GATCAAATCATTGATC ((((((....))))))
folding enthalpy [1]: -32.8 kcal/mol
Tm [2]: 41.8 °C

GGTGACGAAAGTCAGACC ((((((....)))..)))
folding enthalpy [1]: -14.6 kcal/mol
Tm [2]: 44.6 °C

GATCGCCGACGCGATC ((((((....))))))
folding enthalpy [1]: -35.7 kcal/mol
Tm [2]: 66.5 °C

GCAACGGGAAACTGTTGC (((((.(....).)))))
folding enthalpy [1]: -40.8 kcal/mol
Tm [2]: 55.6 °C

GGCCTACCGAAAGGTGCC (((..(((....))))))
folding enthalpy [1]: -20.7 kcal/mol
Tm [2]: 46.7 °C

GCTTTGGAAACAAAGC ((((((....))))))
folding enthalpy [1]: -38.1 kcal/mol
Tm [2]: 57.4 °C

GCCACCGGAAACAGTGGC (((((.(....).)))))
folding enthalpy [1]: -30.7 kcal/mol
Tm [2]: 52.6 °C

GATCACCCACGTGATC ((((((....))))))
folding enthalpy [1]: -47 kcal/mol
Tm [2]: 56.5 °C

GCAAGCGAAAGCTTTGC ((((((....))).)))
folding enthalpy [1]: -21 kcal/mol
Tm [2]: 53.7 °C

GTGACAGGAAACTGTCAC (((((((....)))))))
folding enthalpy [1]: -42.1 kcal/mol
Tm [2]: 65.2 °C

GCGTGGCGAAAGCCCCGC (((.(((....))).)))
folding enthalpy [1]: -29.3 kcal/mol
Tm [2]: 67.6 °C

GCTTACGAAAGTACCAGC ((((((....)))..)))
folding enthalpy [1]: -13.2 kcal/mol
Tm [2]: 27.9 °C

GCCTTACGAAAGTAGGGC (((.(((....))).)))
folding enthalpy [1]: -37.1 kcal/mol
Tm [2]: 57.3 °C

GGACCGGGAAACCGATCC (((.(((....))).)))
folding enthalpy [1]: -35.7 kcal/mol
Tm [2]: 48 °C

CGTCACGGAAACGTAACG (((.(((....))).)))
folding enthalpy [1]: -43.1 kcal/mol
Tm [2]: 41.6 °C

GACCTCGGAAACGAGGCC (.(((((....))))).)
folding enthalpy [1]: -13 kcal/mol
Tm [2]: 55.4 °C

GTCGTCGAAAGACTTGAC ((((((....)))..)))
folding enthalpy [1]: -17 kcal/mol
Tm [2]: 38.4 °C

GTCGTCGAAAGACAGAC ((((((....))).)))
folding enthalpy [1]: -26.7 kcal/mol
Tm [2]: 51.6 °C

GAACTAGGAAACTAGTTC (((((((....)))))))
folding enthalpy [1]: -40.2 kcal/mol
Tm [2]: 53.8 °C

GTGAATGGAAACATTCGC (.(((((....))))).)
folding enthalpy [1]: -25.4 kcal/mol
Tm [2]: 49.9 °C

AATCTGAAAAGATT (((((....)))))
folding enthalpy [1]: -13.1 kcal/mol
Tm [2]: 34.7 °C

Source: the array DNA melting data of Ke et al. (doi:10.1101/2024.01.08.574731)
